PMC5644118 (Chemical Science, 2014)

Target: heparin-stabilized human rhSkin β-tryptase (Homo sapiens, UniProt P20231)
Assay: β-tryptase enzyme inhibition assay
Type: biochemical
Method in brief: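 Heparin-stabilized recombinant human skin β-tryptase in 50 mM Tris-HCl, pH 7.4, run in a high-throughput format. Activity was read as release of free AMC from the cleaved Gly-Pro-Arg-AMC peptide substrate. Inhibition mode was assessed by Dixon plots (1/v against inhibitor concentration) at substrate 25, 50, 75, 100, 150 and 200 μM.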

Sequence of heparin-stabilized human rhSkin β-tryptase (P20231 31-275): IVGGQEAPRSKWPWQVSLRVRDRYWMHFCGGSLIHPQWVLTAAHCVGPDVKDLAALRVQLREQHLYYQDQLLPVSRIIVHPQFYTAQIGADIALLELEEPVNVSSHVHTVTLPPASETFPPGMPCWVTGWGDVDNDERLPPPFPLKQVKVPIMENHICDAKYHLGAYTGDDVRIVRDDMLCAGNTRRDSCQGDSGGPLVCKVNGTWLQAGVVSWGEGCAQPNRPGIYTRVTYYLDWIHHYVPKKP

In the case of `C[C@H](NC(=O)CNC(=O)CCC(=O)N/N=C/c1cc(/C=N/NC(=O)CCC(=O)NCC(=O)N[C@@H](C)C(=O)N[C@@H](Cc2ccccc2)C(=O)N[C@@H](CCC(=O)O)C(N)=O)cc(/C=N/NC(=O)CCC(=O)NCC(=O)N[C@@H](C)C(=O)N[C@@H](Cc2ccccc2)C(=O)N[C@@H](CCC(=O)O)C(N)=O)c1)C(=O)N[C@@H](Cc1ccccc1)C(=O)N[C@@H](CCC(=O)O)C(N)=O` [5(E)3], the “inhibition of β-tryptase (in words)” value is reported as “no inhibition of β-tryptase at all”.
